According to ChEMBL document CHEMBL1144463, “Rapid bactericidal activity of daptomycin against methicillin-resistant and methicillin-susceptible Staphylococcus aureus peritonitis in mice as measured with bioluminescent bacteria” (2007):
≈ marks a conversion by molar mass, not a printed value.

Key:
Format in all cases: functional
Staphylococcus aureus [1] = experiment: Antibacterial activity against methicillin-susceptible Staphylococcus aureus Xen29 infected neutropenic CD1 mouse assessed as mortality at 50 mg/kg, sc after 7 days; conditions: 168 h, route subcutaneous
Procedure, shortened: (§1)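 Female CD-1 mice (20–25 g) were made neutropenic with cyclophosphamide i.p. at 150 mg/kg 4 days and 100 mg/kg 1 day before infection. They were infected i.p. with a lethal dose of lux strain (2 × 10^7 to 5 × 10^8 CFU/mouse) suspended in 6% hog gastric mucin. A single s.c. or gavage dose was given 1 h later. Survivors were counted daily for 7 days, n=5/group.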

Staphylococcus aureus [2] = experiment: Antimicrobial activity against bioluminescent methicillin-susceptible Staphylococcus aureus Xen29
Procedure, shortened: (§2)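 MIC by broth microdilution following CLSI guidelines against bioluminescent lux-carrying strains (Xen-1 plasmid-borne lux, Xen-29 chromosomal lux), grown overnight in Mueller-Hinton broth at 37°C.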

Staphylococcus aureus [3] = experiment: Antibacterial activity against methicillin-susceptible Staphylococcus aureus Xen29 infected nonneutropenic CD1 mouse assessed as mouse survival at 50 mg/kg, sc after 7 days; conditions: 168 h, route subcutaneous
Procedure, shortened: (§3)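 Healthy female CD-1 mice (20–25 g) were infected i.p. with a lethal dose of lux strain (2 × 10^7 to 5 × 10^8 CFU/mouse) from an overnight Mueller-Hinton culture suspended in 6% hog gastric mucin. A single s.c. dose was given 1 h post-inoculation. Survival was recorded daily for 7 days, n=5/group.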

Staphylococcus aureus [4] = experiment: Antibacterial activity against methicillin-resistant Staphylococcus aureus Xen1 infected neutropenic CD1 mouse assessed as mouse survival at 50 mg/kg, sc after 24 hrs; conditions: route subcutaneous; procedure, shortened: as §1
Staphylococcus aureus [5] = experiment: Antibacterial activity against methicillin-susceptible Staphylococcus aureus Xen29 infected neutropenic CD1 mouse assessed as mouse survival at 50 mg/kg, sc after 24 hrs; conditions: route subcutaneous; procedure, shortened: as §1
Staphylococcus aureus [6] = experiment: Antibacterial activity against methicillin-resistant Staphylococcus aureus Xen1 infected neutropenic CD1 mouse assessed as mortality at 50 mg/kg, sc after 7 days; conditions: 168 h, route subcutaneous; procedure, shortened: as §1
Staphylococcus aureus [7] = experiment: Reduction in bioluminescent methicillin-resistant Staphylococcus aureus Xen1 in immunocompetent CD1 mouse with peritonitis at 50 mg/kg, sc after 2 hrs relative to control; set-up: scale not given: the % may be the effect or the level left; conditions: route subcutaneous
Procedure, shortened: (§4)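 Peritonitis in healthy female CD-1 mice: lethal i.p. inoculum in 6% mucin, single s.c. dose 1 h later. Mice were anesthetized hourly (isoflurane inhalation or pentobarbital 60 mg/kg i.p.) and imaged ventral side up for 1–5 min. Total flux (photons/s/cm2) was taken over the infected-site region of interest and averaged over 5 mice. Percent reduction is versus saline-treated (10 ml/kg s.c.) controls at the same time point.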

Staphylococcus aureus [8] = experiment: Reduction in bioluminescent methicillin-resistant Staphylococcus aureus with peritonitis Xen1 in immunocompetent CD1 mouse at 50 mg/kg, sc after 3 hrs relative to control; set-up: scale not given: the % may be the effect or the level left; conditions: route subcutaneous; procedure, shortened: as §4
Staphylococcus aureus [9] = experiment: Reduction in bioluminescent methicillin-resistant Staphylococcus aureus Xen1 in neutropenic CD1 mouse with peritonitis at 50 mg/kg, sc after 2 hrs relative to control; set-up: scale not given: the % may be the effect or the level left; conditions: route subcutaneous
Procedure, shortened: (§5)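 Cyclophosphamide-neutropenic female CD-1 mice (150 mg/kg i.p. day −4, 100 mg/kg day −1) were infected i.p. with a lethal inoculum in 6% mucin. A single s.c. or gavage dose was given 1 h later. Mice were anesthetized and imaged hourly to 5 h. Region-of-interest total flux (photons/s/cm2) was averaged over 5 mice. Percent reduction is relative to time-matched saline (10 ml/kg s.c.) controls.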

Staphylococcus aureus [10] = experiment: Reduction in bioluminescent methicillin-resistant Staphylococcus aureus Xen1 in neutropenic CD1 mouse with peritonitis at 50 mg/kg, sc after 5 hrs relative to control; set-up: scale not given: the % may be the effect or the level left; conditions: route subcutaneous; procedure, shortened: as §5
Staphylococcus aureus [11] = experiment: Reduction in bioluminescent methicillin-sensitive Staphylococcus aureus Xen29 in neutropenic CD1 mouse with peritonitis at 50 mg/kg, sc after 2 hrs relative to control; set-up: scale not given: the % may be the effect or the level left; conditions: route subcutaneous
Procedure, shortened: (§6)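 Neutropenia was induced with cyclophosphamide 150 mg/kg i.p. at day −4 and 100 mg/kg i.p. at day −1. Mice were then infected i.p. with Xen-29 (2 × 10^7 to 5 × 10^8 CFU) in 6% mucin (n = 5/group) and dosed once, s.c. or by gavage, at 1 h. Luminescence was imaged hourly under anesthesia, 0–5 h postdosing. Mean region-of-interest flux is given as percent reduction versus time-matched saline (10 ml/kg s.c.) controls.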

Staphylococcus aureus [12] = experiment: Antimicrobial activity against bioluminescent methicillin-resistant Staphylococcus aureus Xen1; procedure, shortened: as §2
Staphylococcus aureus [13] = experiment: Antibacterial activity against methicillin-resistant Staphylococcus aureus Xen1 infected nonneutropenic CD1 mouse assessed as mouse survival at 50 mg/kg, sc after 7 days; conditions: 168 h, route subcutaneous; procedure, shortened: as §3
Staphylococcus aureus [14] = experiment: Reduction in bioluminescent methicillin-sensitive Staphylococcus aureus Xen29 in immunocompetent CD1 mouse with peritonitis at 50 mg/kg, sc relative to control; set-up: scale not given: the % may be the effect or the level left; conditions: route subcutaneous
Procedure, shortened: (§7)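 Peritonitis in healthy female CD-1 mice (n = 5/group): i.p. Xen-29 (2 × 10^7 to 5 × 10^8 CFU) in 6% mucin, then a single s.c. or gavage dose at 1 h. Controls got saline 10 ml/kg s.c. Mice were anesthetized hourly (pentobarbital 60 mg/kg i.p. or isoflurane) and imaged ventral side up for 1–5 min, to 5 h postdosing. Total flux (photons/s/cm2) over the infected region was averaged per group. Percent reduction is versus time-matched saline controls.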

Staphylococcus aureus [15] = experiment: Reduction in bioluminescent methicillin-sensitive Staphylococcus aureus Xen29 in immunocompetent CD1 mouse with peritonitis at 50 mg/kg, sc after 3 hrs relative to control; set-up: scale not given: the % may be the effect or the level left; conditions: route subcutaneous; procedure, shortened: as §7
Staphylococcus aureus [16] = experiment: Reduction in bioluminescent methicillin-sensitive Staphylococcus aureus Xen29 in immunocompetent CD1 mouse with peritonitis at 50 mg/kg, sc after 4 hrs relative to control; set-up: scale not given: the % may be the effect or the level left; conditions: route subcutaneous; procedure, shortened: as §7
Staphylococcus aureus [17] = experiment: Reduction in bioluminescent methicillin-sensitive Staphylococcus aureus Xen29 in immunocompetent CD1 mouse with peritonitis at 50 mg/kg, sc after 5 hrs relative to control; set-up: scale not given: the % may be the effect or the level left; conditions: route subcutaneous; procedure, shortened: as §4
Staphylococcus aureus [18] = experiment: Reduction in bioluminescent methicillin-sensitive Staphylococcus aureus Xen29 in neutropenic CD1 mouse with peritonitis at 50 mg/kg, sc after 3 hrs relative to control; set-up: scale not given: the % may be the effect or the level left; conditions: route subcutaneous; procedure, shortened: as §5
Staphylococcus aureus [19] = experiment: Reduction in bioluminescent methicillin-sensitive Staphylococcus aureus Xen29 in neutropenic CD1 mouse with peritonitis at 50 mg/kg, sc after 4 hrs relative to control; set-up: scale not given: the % may be the effect or the level left; conditions: route subcutaneous; procedure, shortened: as §6
Staphylococcus aureus [20] = experiment: Reduction in bioluminescent methicillin-sensitive Staphylococcus aureus Xen29 in neutropenic CD1 mouse with peritonitis at 50 mg/kg, sc after 5 hrs relative to control; set-up: scale not given: the % may be the effect or the level left; conditions: route subcutaneous; procedure, shortened: as §6
Staphylococcus aureus [21] = experiment: Antibacterial activity against methicillin-resistant Staphylococcus aureus Xen1 infected neutropenic CD1 mouse assessed as mortality at 100 mg/kg, po within 24 hrs; conditions: Xen1, 24 h; procedure, shortened: as §1
Staphylococcus aureus [22] = experiment: Antibacterial activity against methicillin-susceptible Staphylococcus aureus Xen29 infected neutropenic CD1 mouse assessed as mortality at 100 mg/kg, po within 24 hrs; conditions: Xen29, 24 h; procedure, shortened: as §1
Staphylococcus aureus [23] = experiment: Reduction in bioluminescent methicillin-sensitive Staphylococcus aureus Xen29 in neutropenic CD1 mouse with peritonitis at 100 mg/kg, sc after 4 hrs relative to control; set-up: scale not given: the % may be the effect or the level left; conditions: route subcutaneous; procedure, shortened: as §6
Staphylococcus aureus [24] = experiment: Reduction in bioluminescent methicillin-sensitive Staphylococcus aureus Xen29 in neutropenic CD1 mouse with peritonitis at 100 mg/kg, sc after 5 hrs relative to control; set-up: scale not given: the % may be the effect or the level left; conditions: route subcutaneous; procedure, shortened: as §6
Staphylococcus aureus [25] = experiment: Reduction in bioluminescent methicillin-sensitive Staphylococcus aureus Xen29 in neutropenic CD1 mouse with peritonitis at 100 mg/kg, sc after 2 hrs relative to control; set-up: scale not given: the % may be the effect or the level left; conditions: route subcutaneous; procedure, shortened: as §6
Staphylococcus aureus [26] = experiment: Protection against methicillin-susceptible Staphylococcus aureus Xen29 infection in nonneutropenic CD1 mouse at 100 mg/kg, po after 7 days
Procedure, shortened: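 Female CD-1 mice (20–25 g, n = 5/group) were given an i.p. lethal inoculum of lux-bearing MSSA Xen-29 (2 × 10^7 to 5 × 10^8 CFU/mouse) suspended in 6% hog gastric mucin. A single dose was given by gavage 1 h after inoculation. Survival was recorded daily for 7 days after inoculation.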

Staphylococcus aureus [27] = experiment: Reduction in bioluminescent methicillin-sensitive Staphylococcus aureus Xen29 in immunocompetent CD1 mouse with peritonitis at 100 mg/kg, sc relative to control; set-up: scale not given: the % may be the effect or the level left; conditions: route subcutaneous; procedure, shortened: as §7
Staphylococcus aureus [28] = experiment: Reduction in bioluminescent methicillin-sensitive Staphylococcus aureus Xen29 in immunocompetent CD1 mouse with peritonitis at 100 mg/kg, sc after 3 hrs relative to control; set-up: scale not given: the % may be the effect or the level left; conditions: route subcutaneous; procedure, shortened: as §7
Staphylococcus aureus [29] = experiment: Reduction in bioluminescent methicillin-sensitive Staphylococcus aureus Xen29 in immunocompetent CD1 mouse at 100 mg/kg, sc after 4 hrs relative to control; set-up: scale not given: the % may be the effect or the level left; conditions: route subcutaneous; procedure, shortened: as §7
Staphylococcus aureus [30] = experiment: Reduction in bioluminescent methicillin-sensitive Staphylococcus aureus Xen29 in immunocompetent CD1 mouse with peritonitis at 100 mg/kg, sc after 5 hrs relative to control; set-up: scale not given: the % may be the effect or the level left; conditions: route subcutaneous; procedure, shortened: as §7
Staphylococcus aureus [31] = experiment: Reduction in bioluminescent methicillin-sensitive Staphylococcus aureus Xen29 in neutropenic CD1 mouse with peritonitis at 100 mg/kg, sc after 3 hrs relative to control; set-up: scale not given: the % may be the effect or the level left; conditions: route subcutaneous; procedure, shortened: as §6

## CCCCCCCCCC(=O)N[C@@H](Cc1c[nH]c2ccccc12)C(=O)N[C@H](CC(N)=O)C(=O)N[C@@H](CC(=O)O)C(=O)N[C@@H]1C(=O)NCC(=O)N[C@@H](CCCN)C(=O)N[C@@H](CC(=O)O)C(=O)N[C@H](C)C(=O)N[C@@H](CC(=O)O)C(=O)NCC(=O)N[C@H](CO)C(=O)N[C@@H]([C@H](C)CC(=O)O)C(=O)N[C@@H](CC(=O)c2ccccc2N)C(=O)O[C@@H]1C
Staphylococcus aureus [1]
  survival at 50 mg/kg: 40%
Staphylococcus aureus [2]
  MIC: 1 µg/mL (≈ 0.617 µM)
Staphylococcus aureus [3]
  survival at 50 mg/kg: 100%
Staphylococcus aureus [4]
  survival at 50 mg/kg: 100%
Staphylococcus aureus [5]
  survival at 50 mg/kg: 100%
Staphylococcus aureus [6]
  survival at 50 mg/kg: 40%
Staphylococcus aureus [7]
  Activity: 89%
Staphylococcus aureus [8]
  Activity: 97%
Staphylococcus aureus [9]
  Activity: 93%
Staphylococcus aureus [10]
  Activity: 99.9%
Staphylococcus aureus [11]
  Activity: 92%
Staphylococcus aureus [12]
  MIC: 0.5 µg/mL (≈ 0.309 µM)
Staphylococcus aureus [13]
  survival at 50 mg/kg: 100%
Staphylococcus aureus [14]
  Activity: 90%
Staphylococcus aureus [15]
  Activity: 96%
Staphylococcus aureus [16]
  Activity: 98%
Staphylococcus aureus [17]
  Activity: 99%
Staphylococcus aureus [18]
  Activity: 98%
Staphylococcus aureus [19]
  Activity: 99.4%
Staphylococcus aureus [20]
  Activity: > 99.7%

## CCOc1ccc2ccccc2c1C(=O)N[C@@H]1C(=O)N2[C@@H]1SC(C)(C)[C@@H]2C(=O)O [NAFCILLIN]
Staphylococcus aureus [21]
  survival at 100 mg/kg: 100%
Staphylococcus aureus [2]
  MIC: 0.5 µg/mL (≈ 1.21 µM)
Staphylococcus aureus [3]
  survival at 50 mg/kg: 100%
Staphylococcus aureus [22]
  survival at 100 mg/kg: 100%
Staphylococcus aureus [23]
  Activity: 98.3%
Staphylococcus aureus [24]
  Activity: 99.2%
Staphylococcus aureus [25]
  Activity: 84%
Staphylococcus aureus [26]
  Activity: 100%
Staphylococcus aureus [12]
  MIC: 64 µg/mL (≈ 154 µM)
Staphylococcus aureus [27]
  Activity: 82%
Staphylococcus aureus [28]
  Activity: 93%
Staphylococcus aureus [29]
  Activity: 96%
Staphylococcus aureus [30]
  Activity: 98%
Staphylococcus aureus [31]
  Activity: 95.6%
